Measured values gathered from unrelated publications.
Lines come from different studies, so protocols differ.
Organism: Klebsiella pneumoniae
Read-out: microbial growth

The MIC of `CC[C@H]1OC(=O)[C@H](C)[C@@H](O[C@H]2C[C@@](C)(OC)[C@@H](O)[C@H](C)O2)[C@H](C)[C@@H](O[C@@H]2O[C@H](C)C[C@H](N(C)C)[C@H]2O)[C@](C)(O)C[C@@H](C)C(=O)[C@H](C)[C@@H](O)[C@]1(C)O` is reported as 32 µg/mL (broth dilution; ATCC43816).
The MIC of `CCCCCCC#Cc1cncc(-c2nnc(SCc3cc(C(F)(F)F)cc(C(F)(F)F)c3)n2CCCN)c1` is reported as 32 to 64 µg/mL (broth dilution; DSM30104).
The MIC of `O=C(N[C@H](CO)[C@H](O)c1ccc([N+](=O)[O-])cc1)C(Cl)Cl` is reported as 4 µg/mL (broth dilution; ATCC43816).
`CC[C@H]1OC(=O)[C@H](C)[C@@H](O[C@H]2C[C@@](C)(OC)[C@@H](O)[C@H](C)O2)[C@H](C)[C@@H](O[C@@H]2O[C@H](C)C[C@H](N(C)C)[C@H]2O)[C@](C)(O)C[C@@H](C)CN(C)[C@H](C)[C@@H](O)[C@]1(C)O` has an MIC of 1 µg/mL (broth dilution; ATCC13883).
The MIC of `C[C@H]1[C@H](NC(=O)/C(=N\OC(C)(C)C(=O)O)c2csc(N)n2)C(=O)N1S(=O)(=O)O` is reported as under 0.5 µg/mL (broth dilution; ATCC43816).
With `CC1(C)S[C@@H]2[C@H](NC(=O)[C@H](N)c3ccccc3)C(=O)N2[C@H]1C(=O)O` the MIC was 8 µg/mL (broth dilution; ATCC700603).
With `Cc1cc(NS(=O)(=O)c2ccc(N)cc2)no1` the MIC was 64 µg/mL (broth dilution; ATCC43816).
With `CCCCCCCCCCCC[N+](C)(C)Cc1ccccc1` the MIC was 8 µM (ATCC4352).
The MIC of `C[C@@H](O)[C@H]1C(=O)N2C(C(=O)O)=C(SCCN=CN)C[C@H]12` is reported as 4 µg/mL (broth dilution; ATCC13883).
With `CO[C@@]1(NC(=O)Cc2cccs2)C(=O)N2C(C(=O)O)=C(COC(N)=O)CS[C@@H]21` the MIC was 1 µg/mL (broth dilution; ATCC43816).
`CCCCCCC#Cc1cncc(-c2nnc(SCc3ccc([N+](=O)[O-])cc3)n2CCCN)c1` gave an MIC of over 64 µg/mL (broth dilution; DSM30104).
`O=C(O)c1cn(C2CC2)c2cc(N3CCNCC3)c(F)cc2c1=O` has an MIC of 0.1 µM (broth dilution; ATCC27736; 16 h).
`C[C@H]1[C@H](NC(=O)/C(=N\OC(C)(C)C(=O)O)c2csc(N)n2)C(=O)N1S(=O)(=O)O` gave an MIC of 0.0625 µg/mL (broth dilution; ATCC13883).
For `CN(C)[C@@H]1C(O)=C(C(N)=O)C(=O)[C@@]2(O)C(O)=C3C(=O)c4c(O)cccc4[C@@](C)(O)[C@H]3C[C@@H]12`, the MIC was 0.13 µg/mL (broth dilution; ATCC10031; 12 h).
`CCCCCCC#Cc1cncc(-c2nnc(SCc3cc([N+](=O)[O-])cc([N+](=O)[O-])c3)n2C2CCNCC2)c1` has an MIC of over 64 µg/mL (broth dilution; DSM30104).
For `C[C@@H](O)[C@H]1C(=O)N2C(C(=O)O)=C(S[C@@H]3CN[C@H](C(=O)N(C)C)C3)[C@H](C)[C@H]12`, the MIC was 2 µg/mL (broth dilution; ATCC700603).
With `CN(C)c1ccc(O)c2c1C[C@H]1C[C@H]3[C@H](N(C)C)C(O)=C(C(N)=O)C(=O)[C@@]3(O)C(O)=C1C2=O` the MIC was 1 µg/mL (broth dilution; ATCC43816).
`CO/N=C(\C(=O)N[C@@H]1C(=O)N2C(C(=O)O)=CCS[C@H]12)c1csc(N)n1` gave an MIC of 0.125 µg/mL (broth dilution; ATCC13883).
With `CO/N=C(\C(=O)N[C@@H]1C(=O)N2C(C(=O)O)=C(CSc3nc(=O)c(=O)[nH]n3C)CS[C@H]12)c1csc(N)n1` the MIC was over 512 µg/mL (broth dilution; ATCC700603).
With `CCCCCCCCN=c1ccn(CCCCCCCCCCn2ccc(=NCCCCCCCC)cc2)cc1` the MIC was 0.5 µM (ATCC4352).
`C[C@@H](O)[C@H]1C(=O)N2C(C(=O)O)=C(S[C@@H]3CN[C@H](C(=O)N(C)C)C3)[C@H](C)[C@H]12` gave an MIC of 0.125 µg/mL (broth dilution; ATCC13883).
